Reference: ChEMBL document CHEMBL2417469, “Synthesis of novel analogs of 2-pyrazoline obtained from [(7-chloroquinolin-4-yl)amino]chalcones and hydrazine as potential antitumor and antimalarial agents” (Eur J Med Chem, 2013)

Key:
Type in all cases: functional
[1] = tested on: NCI-H522; assay: Cytotoxicity against human NCI-H522 cells after 48 hrs by SRB assay; conditions: NCI-H522, 48 h
How it was run: (§1)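 NCI 60-cell-line screen. Cells preincubated 24 h at 37 °C, 5% CO2; time-zero plates TCA-fixed. Compounds dissolved in DMSO and tested at five concentrations (100, 10, 1.0, 0.1, 0.01 µM) for 48 h continuous exposure. Adherent cells fixed with cold TCA (10% final), then SRB stained; absorbance at 515 nm. GI50, TGI and LC50 calculated from growth relative to time-zero and untreated controls.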

[2] = tested on: Malme-3M; assay: Cytotoxicity against human MALME-3M cells after 48 hrs by SRB assay; how it was run: as §1
[3] = tested on: SK-MEL-2; assay: Cytotoxicity against human SK-MEL-2 cells after 48 hrs by SRB assay; conditions: SK-MEL-2, 48 h; how it was run: as §1
[4] = tested on: CAKI-1; assay: Cytotoxicity against human Caki1 cells after 48 hrs by SRB assay; conditions: CAKI-1, 48 h; how it was run: as §1
[5] = tested on: HOP-92; assay: Cytotoxicity against human HOP92 cells after 48 hrs by SRB assay; conditions: HOP-92, 48 h; how it was run: as §1
[6] = tested on: A549; assay: Cytotoxicity against human A549/ATCC cells after 48 hrs by SRB assay; conditions: A549, 48 h; how it was run: as §1
[7] = tested on: SK-OV-3; assay: Cytotoxicity against human SKOV3 cells after 48 hrs by SRB assay; conditions: SK-OV-3, 48 h; how it was run: as §1
[8] = tested on: Hs-578T; assay: Cytotoxicity against human Hs578T cells after 48 hrs by SRB assay; how it was run: as §1
[9] = tested on: LOX IMVI; assay: Cytotoxicity against human LOXIMVI cells after 48 hrs by SRB assay; how it was run: as §1
[10] = tested on: MDA-MB-435; assay: Cytotoxicity against human MDA-MB-435 cells after 48 hrs by SRB assay; conditions: MDA-MB-435, 48 h; how it was run: as §1
[11] = tested on: BT-549; assay: Cytotoxicity against human BT549 cells after 48 hrs by SRB assay; conditions: BT-549, 48 h; how it was run: as §1
[12] = tested on: NCI-H460; assay: Cytotoxicity against human NCI-H460 cells after 48 hrs by SRB assay; conditions: NCI-H460, 48 h; how it was run: as §1
[13] = tested on: HCT-15; assay: Cytotoxicity against human HCT15 cells after 48 hrs by SRB assay; conditions: HCT-15, 48 h; how it was run: as §1
[14] = tested on: PC-3; assay: Cytotoxicity against human PC3 cells after 48 hrs by SRB assay; conditions: PC-3, 48 h; how it was run: as §1
[15] = tested on: MDA-MB-468; assay: Cytotoxicity against human MDA-MB-468 cells after 48 hrs by SRB assay; conditions: MDA-MB-468, 48 h; how it was run: as §1
[16] = tested on: HOP-62; assay: Cytotoxicity against human HOP62 cells after 48 hrs by SRB assay; conditions: HOP-62, 48 h; how it was run: as §1
[17] = tested on: RPMI-8226; assay: Cytotoxicity against human RPMI8226 cells after 48 hrs by SRB assay; conditions: RPMI-8226, 48 h; how it was run: as §1
[18] = tested on: OVCAR-8; assay: Cytotoxicity against human OVCAR8 cells after 48 hrs by SRB assay; conditions: OVCAR-8, 48 h; how it was run: as §1
[19] = tested on: CCRF-CEM; assay: Cytotoxicity against human CCRF-CEM cells after 48 hrs by SRB assay; how it was run: as §1
[20] = tested on: M14; assay: Cytotoxicity against human M14 cells after 48 hrs by SRB assay; conditions: M14, 48 h; how it was run: as §1
[21] = tested on: SK-MEL-28; assay: Cytotoxicity against human SK-MEL-28 cells after 48 hrs by SRB assay; conditions: SK-MEL-28, 48 h; how it was run: as §1
[22] = tested on: 786-0; assay: Cytotoxicity against human 786-0 cells after 48 hrs by SRB assay; conditions: 786-0, 48 h; how it was run: as §1
[23] = tested on: KM12; assay: Cytotoxicity against human KM12 cells after 48 hrs by SRB assay; conditions: KM12, 48 h; how it was run: as §1
[24] = tested on: MCF7; assay: Cytotoxicity against human MCF7 cells after 48 hrs by SRB assay; conditions: MCF7, 48 h; how it was run: as §1
[25] = tested on: HL-60(TB); assay: Cytotoxicity against human HL-60(TB) cells after 48 hrs by SRB assay; conditions: HL-60, 48 h; how it was run: as §1
[26] = tested on: ACHN; assay: Cytotoxicity against human ACHN cells after 48 hrs by SRB assay; how it was run: as §1
[27] = tested on: HT-29; assay: Cytotoxicity against human HT-29 cells after 48 hrs by SRB assay; conditions: HT-29, 48 h; how it was run: as §1
[28] = tested on: SK-MEL-5; assay: Cytotoxicity against human SK-MEL-5 cells after 48 hrs by SRB assay; conditions: SK-MEL-5, 48 h; how it was run: as §1
[29] = tested on: UACC-62; assay: Cytotoxicity against human UACC62 cells after 48 hrs by SRB assay; conditions: UACC-62, 48 h
How it was run: (§2)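 NCI 60-cell screen. Cells grew 24 h (37 °C, 5% CO2) before compound was added. Compounds were in DMSO and diluted in medium with gentamicin, then tested at five levels (100, 10, 1.0, 0.1, 0.01 µM) with 48 h continuous exposure. Adherent cells were fixed with TCA (10% final) and stained with 0.4% SRB, absorbance read at 515 nm. A time-zero plate was included. LC50 is the concentration giving 50% loss of protein relative to time zero.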

[30] = tested on: SN12C; assay: Cytotoxicity against human SN12C cells after 48 hrs by SRB assay; how it was run: as §1
[31] = tested on: COLO 205; assay: Cytotoxicity against human COLO205 cells after 48 hrs by SRB assay; conditions: COLO 205, 48 h; how it was run: as §1
[32] = tested on: HCT-116; assay: Cytotoxicity against human HCT116 cells after 48 hrs by SRB assay; conditions: HCT-116, 48 h; how it was run: as §1
[33] = tested on: T47D; assay: Cytotoxicity against human T47D cells after 48 hrs by SRB assay; how it was run: as §2
[34] = tested on: SR; assay: Cytotoxicity against human SR cells after 48 hrs by SRB assay; how it was run: as §2
[35] = tested on: NCI/ADR-RES; assay: Cytotoxicity against human NCI/ADR-RES cells after 48 hrs by SRB assay; how it was run: as §1
[36] = tested on: NCI-H23; assay: Cytotoxicity against human NCI-H23 cells after 48 hrs by SRB assay; conditions: NCI-H23, 48 h; how it was run: as §1
[37] = tested on: OVCAR-3; assay: Cytotoxicity against human OVCAR3 cells after 48 hrs by SRB assay; conditions: OVCAR-3, 48 h; how it was run: as §1
[38] = read-out: LC50 (the source's name)

Compound: COc1cc(C2CC(c3cccc(Nc4ccnc5cc(Cl)ccc45)c3)=NN2C=O)cc(OC)c1OC (centres undefined)
- GI50 [1]: 750 nM
- CC50 [1, 38]: > 100000 nM
- GI50 [2]: 810 nM
- LC50 [2]: > 100000 nM
- GI50 [3]: 730 nM
- LC50 [3]: 50100 nM
- GI50 [4]: 550 nM
- LC50 [4]: 12100 nM
- GI50 [5]: 2750 nM
- LC50 (concentration killing 50% of cells) [5]: > 100000 nM
- GI50 [6]: 660 nM
- CC50 [6, 38]: > 100000 nM
- GI50 [7]: 1400 nM
- LC50 (concentration killing 50% of cells) [7]: > 100000 nM
- GI50 [8]: 680 nM
- LC50 (50% net cell kill) [8]: > 100000 nM
- GI50 [9]: 710 nM
- LC50 [9]: > 100000 nM
- GI50 [10]: 220 nM
- LC50 [10]: > 100000 nM
- GI50 [11]: 390 nM
- LC50 (50% net cell kill vs time zero) [11]: 4610 nM
- GI50 [12]: 420 nM
- LC50 [12]: > 100000 nM
- GI50 [13]: 550 nM
- LC50 (concentration killing 50% of cells relative to time zero) [13]: > 100000 nM
- GI50 [14]: 1460 nM
- LC50 [14]: > 100000 nM
- GI50 [15]: 300 nM
- LC50 [15]: 23300 nM
- GI50 [16]: 1120 nM
- LC50 (50% lethal concentration) [16]: 66500 nM
- GI50 [17]: 8830 nM
- LC50 (concentration killing 50% of cells) [17]: > 100000 nM
- GI50 [18]: 2060 nM
- LC50 (50% net cell kill) [18]: > 100000 nM
- GI50 [19]: 650 nM
- LC50 (concentration killing 50% of cells relative to time zero) [19]: > 100000 nM
- GI50 [20]: 350 nM
- CC50 [20, 38]: 57500 nM
- GI50 [21]: 1020 nM
- CC50 [21, 38]: 97100 nM
- GI50 [22]: 840 nM
- LC50 [22]: 76300 nM
- GI50 [23]: 500 nM
- LC50 (concentration killing 50% of cells) [23]: > 100000 nM
- GI50 [24]: 370 nM
- CC50 [24, 38]: > 100000 nM
- GI50 [25]: 260 nM
- CC50 [25, 38]: 3970 nM
- GI50 [26]: 1270 nM
- CC50 [26, 38]: > 100000 nM
- GI50 [27]: 400 nM
- LC50 [27]: 4990 nM
- GI50 [28]: 420 nM
- LC50 (concentration killing 50% of cells present at time zero) [28]: 23500 nM
- GI50 [29]: 720 nM
- CC50 [29, 38]: 84000 nM
- GI50 [30]: 780 nM
- LC50 (50% net cell kill relative to time zero) [30]: > 100000 nM
- GI50 [31]: 640 nM
- LC50 [31]: > 100000 nM
- GI50 [32]: 400 nM
- LC50 [32]: 6710 nM
- GI50 [33]: 650 nM
- LC50 (concentration giving 50% cell kill relative to time zero) [33]: 69300 nM
- GI50 [34]: 340 nM
- LC50 [34]: > 100000 nM
- GI50 [35]: 1360 nM
- CC50 [35, 38]: > 100000 nM
- GI50 [36]: 1380 nM
- CC50 [36, 38]: > 100000 nM
- GI50 [37]: 520 nM
- LC50 [37]: 6060 nM
